pIC50: −log10 of the molar value. Activity calls are given as the source filed them. No cut-off for these calls is given here.
Columns and labels:
HeLa [1] = assay: Cytotoxicity against human HeLa cells after 72 hrs by MTT assay; format: functional, cell-based
Method in brief: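 HeLa cells in DMEM with 4 mM L-glutamine, penicillin, streptomycin and 10% FBS. Seeded at 4000 cells/well, settled 24 h, then given serially diluted compound for 72 h at 37°C in 5% CO2. MTT in IMDM for 4 h, acidified ethanol lysis 15 min, A570 with 690 nm background. IC50 is 50% absorbance of untreated wells; three experiments in triplicate.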

HeLa [2] = assay: Induction of morphological changes in human HeLa cells assessed as swollen cells at IC50 after 24 hrs by phase contrast microscopic analysis; format: functional, cell-based
Method in brief: (§1)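 HeLa cells in DMEM with 10% FBS at 37°C, 5% CO2. […] Morphology compared with untreated cells under phase contrast microscope.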

HeLa [3] = assay: Induction of apoptosis in human HeLa cells assessed as viable cells level at IC50 after 48 hrs by Annexin V-FITC/propidium iodide staining based flow cytometric analysis (reference value: 77.09%); format: functional
HeLa [4] = assay: Induction of apoptosis in human HeLa cells assessed as apoptotic body formation at IC50 by DAPI staining-based fluorescence microscopic analysis; format: functional, cell-based
Method in brief: (§2)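 Cells at 1×10^5 per coverslip exposed at IC50 concentration. Fixed in methanol:acetic acid 3:1 v/v, stained with DAPI 5 µg/mL for 20 min. Nuclear morphology viewed by fluorescence microscopy with a […].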

HeLa [5] = assay: Induction of morphological changes in human HeLa cells assessed as detached cells at IC50 after 24 hrs by phase contrast microscopic analysis; format: functional, cell-based; method in brief: as §1
[6] = Induction of hemolysis in human erythrocytes at IC50 by standard optical density assay relative to control; format: cell-based, Erythrocyte; details: read-out: Activity
Method in brief: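 Donor blood diluted in saline; RBCs spun down at 3000 rpm for 10 min and washed three times. Mixed with compound at a range of concentrations and incubated at 37°C in 5% CO2. Spun at 3000 rpm for 5 min, supernatant OD read at 570 nm. Hemolysis % calculated against saline (0%) and distilled water (100%) controls.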

HeLa [7] = assay: Induction of apoptosis in human HeLa cells assessed as chromatin condensation at IC50 by DAPI staining-based fluorescence microscopic analysis; format: functional, cell-based; method in brief: as §2
HeLa [8] = assay: Induction of apoptosis in human HeLa cells assessed as necrotic cells level at IC50 after 48 hrs by Annexin V-FITC/propidium iodide staining based flow cytometric analysis (reference value: %); format: functional
HeLa [9] = assay: Induction of morphological changes in human HeLa cells assessed as rounded cells at IC50 after 24 hrs by phase contrast microscopic analysis; format: functional, cell-based; method in brief: as §1
HeLa [10] = assay: Induction of ROS generation in human HeLa cells at IC50 after 3 hrs by DCFH-DA dye-based flow cytometric analysis; format: functional, cell-based
Method in brief: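 Harvested, washed twice in PBS, then 5 µM DCFH-DA (final) in DMEM for 10 min at 37°C. Flow cytometry at ex 485 / em 530 nm on 20000 cells per sample. Output is % of cells with DCF green fluorescence.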

HeLa [11] = assay: Induction of apoptosis in human HeLa cells assessed as late apoptotic cells level at IC50 after 48 hrs by Annexin V-FITC/propidium iodide staining based flow cytometric analysis (reference value: %); format: functional
HeLa [12] = assay: Induction of morphological changes in human HeLa cells assessed as cell shrinkage at IC50 after 24 hrs by phase contrast microscopic analysis; format: functional, cell-based; method in brief: as §1
HeLa [13] = assay: Induction of apoptosis in human HeLa cells assessed as increase in caspase3 levels at IC50 after 24 hrs by Western blot analysis; format: functional, cell-based
Method in brief: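 Extracts of treated cells quantified by Bradford assay. 50 μg protein run on 12% SDS-PAGE and transferred to nitrocellulose. Blocked in 5% skim milk in PBS for 1 h at room temperature, primary antibody overnight, goat anti-mouse 1:2000. Three independent experiments in triplicate.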

HeLa [14] = assay: Induction of apoptosis in human HeLa cells assessed as early apoptotic cells level at IC50 after 48 hrs by Annexin V-FITC/propidium iodide staining based flow cytometric analysis (reference value: 0%); format: functional
HeLa [15] = assay: Induction of apoptosis in human HeLa cells assessed as nuclear shrinkage at IC50 by DAPI staining-based fluorescence microscopic analysis; format: functional, cell-based; method in brief: as §2
HeLa [16] = assay: Induction of apoptosis in human HeLa cells assessed as cytoplasmic shrinkage at IC50 by DAPI staining-based fluorescence microscopic analysis; format: functional, cell-based; method in brief: as §2
HeLa [17] = assay: Induction of apoptosis in human HeLa cells at IC50 after 48 hrs by Annexin V-FITC/propidium iodide staining based flow cytometric analysis (reference value: 100%); format: functional
HeLa [18] = assay: Induction of morphological changes in human HeLa cells assessed as disintegrated membrane at IC50 after 24 hrs by phase contrast microscopic analysis; format: functional, cell-based; method in brief: as §1

SMILES | Activity (HeLa [1]) | pIC50 (HeLa [1]) | Activity (HeLa [2]) | Activity (HeLa [3]) | Activity (HeLa [4]) | Activity (HeLa [5]) | hemolysis [6] | Activity (HeLa [7]) | Activity (HeLa [8]) | Activity (HeLa [9]) | Activity (HeLa [10]) | Activity (HeLa [11]) | Activity (HeLa [12]) | Activity (HeLa [13]) | Activity (HeLa [14]) | Activity (HeLa [15]) | Activity (HeLa [16]) | Activity (HeLa [17]) | Activity (HeLa [18])
O=C1c2cccc([N+](=O)[O-])c2NC[C@@]12[C@H](c1ccc(F)cc1)[C@@H](c1ccccc1)N[C@]21C(=O)Nc2ccc(Cl)cc21 | Dose-dependent effect | 4.57 |  |  |  |  |  |  |  |  |  |  |  |  |  |  |  |  | 
COc1ccc([C@@H]2[C@@H](c3ccccc3)N[C@]3(C(=O)Nc4ccc(Cl)cc43)[C@]23CNc2c(cccc2[N+](=O)[O-])C3=O)cc1 | Dose-dependent effect | 4.80 | Active | 2.44% | Active | Active | < 7% | Active | 0% | Active | Active | 1.42% | Active | Active | 85.33% | Active | Active | 95.68% | Active
O=C1c2cccc([N+](=O)[O-])c2NC[C@@]12[C@H](c1ccc(Br)cc1)[C@@H](c1ccccc1)N[C@]21C(=O)Nc2ccc(Cl)cc21 | Dose-dependent effect | 4.68 | Active |  | Active | Active | < 7% | Active |  | Active | Active |  | Active |  |  | Active | Active |  | Active
O=C1c2cccc([N+](=O)[O-])c2NC[C@@]12[C@H](c1ccc(F)cc1)[C@@H](c1ccccc1)N[C@]21C(=O)Nc2ccc(Br)cc21 | Dose-dependent effect | 4.59 |  |  |  |  |  |  |  |  |  |  |  |  |  |  |  |  | 
O=C1c2cccc([N+](=O)[O-])c2NC[C@@]12[C@H](c1ccc(Br)cc1)[C@@H](c1ccccc1)N[C@]21C(=O)Nc2ccc(F)cc21 | Dose-dependent effect | 4.59 |  |  |  |  |  |  |  |  |  |  |  |  |  |  |  |  | 
COc1ccc([C@@H]2[C@@H](c3ccccc3)N[C@]3(C(=O)Nc4ccc(Br)cc43)[C@]23CNc2c(cccc2[N+](=O)[O-])C3=O)cc1 | Dose-dependent effect | 4.72 | Active |  | Active | Active | < 7% | Active |  | Active | Active |  | Active |  |  | Active | Active |  | Active
COc1cccc2c1C(=O)c1c(O)c3c(c(O)c1C2=O)C[C@@](O)(C(=O)CO)C[C@@H]3O[C@H]1C[C@H](N)[C@H](O)[C@H](C)O1 [DOXORUBICIN] | Dose-dependent effect | 4.85 |  |  |  |  |  |  |  |  |  |  |  |  |  |  |  |  | 
O=C1c2cccc([N+](=O)[O-])c2NC[C@@]12[C@H](c1ccc(Br)cc1)[C@@H](c1ccccc1)N[C@]21C(=O)Nc2ccc(Br)cc21 | Dose-dependent effect | 4.60 |  |  |  |  |  |  |  |  |  |  |  |  |  |  |  |  | 
O=C1c2cccc([N+](=O)[O-])c2NC[C@@]12[C@H](c1ccc(F)cc1)[C@@H](c1ccccc1)N[C@]21C(=O)Nc2ccc(F)cc21 | Dose-dependent effect | 4.70 |  |  |  |  |  |  |  |  |  |  |  |  |  |  |  |  | 
O=C1c2cccc([N+](=O)[O-])c2NC[C@@]12[C@H](c1ccc(Cl)cc1)[C@@H](c1ccccc1)N[C@]21C(=O)Nc2ccc(Cl)cc21 | Dose-dependent effect | 4.74 | Active |  | Active | Active | < 7% | Active |  | Active | Active |  | Active |  |  | Active | Active |  | Active
O=C1c2cccc([N+](=O)[O-])c2NC[C@@]12[C@H](c1ccc(Cl)cc1)[C@@H](c1ccccc1)N[C@]21C(=O)Nc2ccc(Br)cc21 | Dose-dependent effect | 4.64 | Active |  | Active | Active | < 7% | Active |  | Active | Active |  | Active |  |  | Active | Active |  | Active
COc1ccc([C@@H]2[C@@H](c3ccccc3)N[C@]3(C(=O)Nc4ccc(F)cc43)[C@]23CNc2c(cccc2[N+](=O)[O-])C3=O)cc1 | Dose-dependent effect | 4.62 |  |  |  |  |  |  |  |  |  |  |  |  |  |  |  |  | 
O=C1c2cccc([N+](=O)[O-])c2NC[C@@]12[C@H](c1ccc(Cl)cc1)[C@@H](c1ccccc1)N[C@]21C(=O)Nc2ccc(F)cc21 | Dose-dependent effect | 4.60 |  |  |  |  |  |  |  |  |  |  |  |  |  |  |  |  | 
